Shown is part of a subset that was picked to be rich in hits.
Ec RNAP inh: blocks E. coli RNA polymerase transcription. fluorescence transcription assay. inhibition, %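 (tested at 10 µM)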. 62,000 tested, 0.2% active. AID 559; in the data active = inhibition above about 20%
AP ELISA ortho: alternative pathway complement inhibition, orthogonal assay; inhibition, % at 5 µM; Human serum alternative complement pathway, LPS-coated ELISA, C3 deposition; tested in compound mixtures; 62,000 tested, 0.08% active;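 active = inhibition above 30% in each of the two pooled mixtures holding the compound, so the lower value exceeds 30%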
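Test system: human serum complement alternative pathway, C3 deposition onto LPS / Medium: Mg2+-EGTA GVB++ buffer containing human serum at 1:15 dilution / Probe or stimulus: Plate-bound LPS / Times: 1 h at 37 °C / Signal: ELISA with HRP anti-human C3 antibody, TMB substrate, absorbance 450 nm / Measure: percent inhibition / Repeats: two pool placements per compound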
tolC growth inh: blocks growth of E. coli BW25113 tolC mutant; OD615; growth inhibition, % at 10 µM (by protocol); 65,000 tested, 2.2% active;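 active = growth inhibition at or above a cutoff equal to the mean over every tested compound plus 3 SD, cut at about 60% in these data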;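 note: growth measured after 20 h incubation at 37 °C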
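test system = E. coli BW25113 ΔtolC::kan bacteria | medium = LB with kanamycin 50 µg/mL | signal = OD at 615 nm | schedule = 37 °C, 20 h exposure | evaluation = % inhibition of E. coli growth | compound dosing = one dose of 10 µM final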
BAP1 inh: blocks human BAP1 ubiquitin-AMC hydrolysis. Q92560. recombinant BAP1, Ub-AMC hydrolysis fluorescence kinetic; active compounds read low. calls only at 20 µM. 72,000 tested, 0.48% active. AID 436;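 active = activity remaining at or below 50% of control, provided the compound also passes the data quality filters; inactive = the rest, including low values that fail the filters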
Target sequence (Q92560 whole entry, looked up): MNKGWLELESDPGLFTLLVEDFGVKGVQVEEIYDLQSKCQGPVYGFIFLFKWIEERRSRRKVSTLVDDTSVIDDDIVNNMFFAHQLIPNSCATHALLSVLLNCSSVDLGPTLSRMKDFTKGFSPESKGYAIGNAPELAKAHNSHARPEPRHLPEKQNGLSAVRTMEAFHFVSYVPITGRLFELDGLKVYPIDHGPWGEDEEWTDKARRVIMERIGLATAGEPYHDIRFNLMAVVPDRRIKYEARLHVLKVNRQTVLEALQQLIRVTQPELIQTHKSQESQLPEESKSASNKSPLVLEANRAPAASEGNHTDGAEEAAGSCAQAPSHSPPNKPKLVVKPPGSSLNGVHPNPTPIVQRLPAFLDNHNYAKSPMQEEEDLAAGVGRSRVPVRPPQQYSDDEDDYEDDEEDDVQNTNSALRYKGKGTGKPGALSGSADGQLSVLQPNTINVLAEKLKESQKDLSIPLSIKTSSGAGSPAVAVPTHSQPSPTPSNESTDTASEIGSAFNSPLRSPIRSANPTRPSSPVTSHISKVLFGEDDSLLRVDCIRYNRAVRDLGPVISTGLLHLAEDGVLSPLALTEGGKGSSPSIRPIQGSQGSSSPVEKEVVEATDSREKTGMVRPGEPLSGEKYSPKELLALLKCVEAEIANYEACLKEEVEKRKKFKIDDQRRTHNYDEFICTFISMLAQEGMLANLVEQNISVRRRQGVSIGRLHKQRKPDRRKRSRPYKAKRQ
MMP13 inh: inhibitors of human MMP13. 65,000 tested, 0.07% active. MMP-13 fTHP FRET cleavage, Mca fluorescence. AID 570. inhibition, % at 4 µM;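 active = inhibition above the mean of compound-free control plate wells plus 3 SD, cut at about 14% in these data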
E coli WT exp: blocks growth of wild type E. coli BW25113; 98,000 tested, 0.15% active; OD600 absorbance; growth inhibition, % at 100 µM; AID 710;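 active = growth inhibition above about 50% at one test dose, limit read from the data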;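 note: growth measured after 20 h incubation at 37 °C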
Numbers stand for hits; - = inactive; . = no result shown; + = active, no number.

SMILES	Ec RNAP inh	AP ELISA ortho	tolC growth inh	BAP1 inh	MMP13 inh	E coli WT exp
CC[n+]1c(C=C2C=C(C)CC(C)(C)C2)oc2ccccc21	.	.	.	-	.	.
Cc1ccc2[nH]c(=O)c(CN(Cc3nnnn3Cc3ccccc3)C3CCCC3)cc2c1	-	-	74	.	-	-
Cc1cccc(-n2ncc3c(N(C)C4CCCCC4)ncnc32)c1	-	-	94	-	-	.
N#CC(c1nc2ccccc2nc1N1CCCCC1)S(=O)(=O)c1ccc(Cl)cc1 (centres undefined)	-	-	89	+	-	.
Cc1cc(NC(=O)COC(=O)C(Nc2ccc(C(F)(F)F)cc2Cl)C(C)C)no1 (centres undefined)	-	-	91	.	-	-
N#Cc1cccc(NC(=O)Nc2cccs2)c1	-	-	-	-	-	73
C=CCN1C(=O)C(C(c2cccc([N+](=O)[O-])c2)C2C(=O)NC(=S)N(CC=C)C2=O)C(=O)NC1=S (centres undefined)	.	.	.	-	.	.
CCC(C)(C)n1nnnc1C(c1cc2ccc(OC)cc2[nH]c1=O)N1CCc2ccccc2C1 (centres undefined)	-	-	78	.	-	-
CCOC(=O)c1c(NC(=O)c2ccc([N+](=O)[O-])cc2Cl)sc2c1CCC(CC)C2 (centres undefined)	.	.	.	-	.	.
CCOC(=O)N1CCN(c2nc3ccccc3nc2C(C#N)S(=O)(=O)c2ccc(C)cc2)CC1 (centres undefined)	-	-	77	-	-	-
CCn1c(SCC(=O)Nc2nc(-c3ccccc3)cs2)nnc1-c1ccccc1O	-	-	86	.	-	-
COc1ccc2nc(NC(=O)C3CCCCC3)sc2c1	.	.	.	-	.	.
O=C1Nc2ccc(I)cc2/C1=C/c1cc(Br)c(O)c(Br)c1	.	.	.	+	.	.
COC(=O)c1ccc(C2c3c(n[nH]c3C)C(=O)N2c2ccc(C)cc2)cc1 (centres undefined)	-	-	75	-	-	-
CCOCCn1c(CN(Cc2ccccc2)Cc2ccccc2)nc2c1c(=O)n(C)c(=O)n2C	-	-	68	-	-	-
O=C(NCCCN1CCOCC1)c1ccccc1I	.	.	.	-	.	.
COc1ccc(-n2ncc3c(N(C)C4CCCCC4)ncnc32)cc1	-	-	76	-	-	.
CCOC(=O)c1c(NC(=O)c2ccc(F)cc2)sc(C)c1C	.	.	.	-	.	.
Cc1ccc(C)c(Cn2c(CN(C)Cc3ccccc3)nc3c2c(=O)n(C)c(=O)n3C)c1	-	-	81	-	-	-
O=C(CN1C(=O)c2ccccc2C1=O)Nc1ccc(C(=O)Nc2cccc(O)c2)cc1	.	.	.	-	.	.
CC1=CC(C)(C)N(C(=O)c2ccccc2)c2ccc(C)cc21	.	.	.	.	.	-
Cc1ccc(N/C(=N\c2nc(C)cc(C)n2)NC(=O)c2ccccc2)c(C)c1	.	.	.	-	.	.
CC(C)=CCC/C(C)=C/CC/C(C)=C/CSc1ccccc1C(=O)O	.	.	.	+	.	.
Cc1ccc(-c2csc3ncn(-n4c(C)ccc4C)c(=O)c23)o1	-	-	67	-	-	-
O=C1CC(c2ccco2)CC2=C1C(c1ccco1)Nc1ccccc1N2 (centres undefined)	.	.	.	-	.	.
SMILES	Ec RNAP inh	AP ELISA ortho	tolC growth inh	BAP1 inh	MMP13 inh	E coli WT exp
COc1ccc(S(=O)(=O)NCc2ccco2)cc1C(=O)O	.	.	.	-	.	.
CCc1ccc(O)c(N=Cc2ccccc2O)c1	27	-	-	-	-	-
CC(NS(=O)(=O)c1ccc(Cl)cc1)C(c1cccs1)N1CCN(C)CC1 (centres undefined)	.	.	-	-	-	.
Cc1cccc(Nc2ncc3c(n2)CC(C)CC3=O)c1 (centres undefined)	-	-	-	-	-	-
Cc1ccc(C(=O)CSc2nc3sc(C)c(C)c3c(=O)[nH]2)cc1C	.	.	.	-	.	.
c1ccc(CCNc2ncnc3c2cnn3-c2ccccc2)cc1	.	.	73	-	-	.
COc1ccc(C2CC(C(F)(F)F)n3ncc(C(=O)NC(C)C)c3N2)cc1OC (centres undefined)	.	.	.	-	.	.
Cc1cccc(NC(=O)c2cc(=O)c3ccccc3o2)c1C	.	.	.	-	.	.
CCOc1ccc2c(c1)sc(=NC(=O)c1ccc(S(=O)(=O)N3CC(C)CC(C)C3)cc1)n2C (centres undefined)	.	.	.	-	.	.
c1coc(-c2nc(-c3ccco3)c(-c3ccco3)nc2-c2ccco2)c1	23	-	-	.	-	-
CCC(Sc1nnnn1-c1ccccc1)C(=O)Nc1nc2ccccc2s1 (centres undefined)	-	-	74	.	-	-
CC1=C(C(=O)Nc2cccc(C)c2C)C(c2ccc(C)cc2)NC(=S)N1 (centres undefined)	.	.	.	-	.	.
CCc1c(O)nc(SCC(=O)Nc2ccc(C)cc2)n(C2CCCCC2)c1=O	.	-	78	-	-	-
CCOC(=O)c1cn(CC)c2cc(N3CCOCC3)c(F)cc2c1=O	-	-	100	-	-	-
C=C(C)COc1ccc(-c2ncncc2Oc2ccc(OC)cc2)c(O)c1	-	-	66	-	-	-
Oc1ccccc1-c1cc(-c2ccco2)[nH]n1	.	.	.	.	.	-
CCOC(=O)c1c(NC(=O)C2CCCCC2)sc(C(=O)Nc2ccccc2F)c1C	.	.	.	-	.	.
N#C/C(=C\c1ccco1)Sc1nc2ccccc2s1	.	-	96	-	-	-
CCOc1cc(C2Nc3cc(C)c(C)cc3NC3=C2C(=O)CC(C)(C)C3)cc(Br)c1OC (centres undefined)	.	.	.	-	.	.
CCOC(=O)c1ccc(N2C(=O)c3n[nH]c(C)c3C2c2ccc(OC)cc2OC)cc1 (centres undefined)	.	.	68	-	-	.
C=CCn1c(O)c(C2=c3ccccc3=NC2=O)sc1=Nc1ccc(O)cc1	-	-	100	-	-	.
O=c1c2c3c(sc2n2cnnc2n1C1CCCCC1)CCC3	-	.	-	-	20	.
Oc1ccccc1-c1cc(-c2ccccc2Cl)[nH]n1	-	-	100	-	-	-
Cc1noc(NS(=O)(=O)c2ccc(NC(=O)COc3ccc(Cl)cc3Cl)cc2)c1C	-	-	63	-	-	-
CCc1cccc(NC(=O)Nc2cccs2)c1	-	-	-	-	-	-
SMILES	Ec RNAP inh	AP ELISA ortho	tolC growth inh	BAP1 inh	MMP13 inh	E coli WT exp
C=C(C)COc1ccc(-c2nc(N)ncc2-c2ccc(OC)cc2)c(O)c1	-	-	86	-	-	-
Cc1ccc(C2CC(c3cccc(Br)c3)Nc3nnnn32)cc1 (centres undefined)	-	-	67	-	-	-
Cn1c(=O)[nH]c(=O)c2c1[nH]c(=S)n2C	.	.	.	-	.	.
COc1ccc(C2NC(=O)NC(C)=C2C(=O)OC2CCC(C)CC2)c(OC)c1 (centres undefined)	.	.	.	-	.	.
Cc1ccc(C2C(N3C(=O)c4ccc([N+](=O)[O-])cc4C3=O)C(=O)N2c2ccc(C)c(F)c2)cc1 (centres undefined)	.	.	.	-	.	.
COc1cccc(-c2cc(C(=O)N3CC4(C)CC3CC(C)(C)C4)no2)c1 (centres undefined)	-	-	80	-	-	-
COc1ccc(Cc2c(O)nc(SC)n(C(C)=O)c2=O)cc1	25	-	-	-	-	-
COc1ccc(-c2nnc(SCC(=O)NCc3cccs3)n2C(C)C)cc1	.	.	.	.	.	-
